Assays:
[1] = Ex vivo biodistribution, normal tissues; assay type: in vivo, NSG mice; details: at all the time points (10, 60, 120 minutes); blocking dose had minimal effect
Procedure, shortened: (§1)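 Female NSG mice (6–8 weeks) bearing subcutaneous CHO/hPD-L1 and parental CHO tumours received radiotracer iv in saline (from 5% DMSO/Tween 20 stock). For blocking, it was coinjected with 50 µg unmodified peptide. Mice were dissected at 10, 60 and 120 min (n = 4 per time point). Blood, tumours and tissues were weighed and gamma-counted with triplicate radioactive standards. Values are %ID/g, mean ± SEM, compared by unpaired two-tailed t test.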

[2] = Ex vivo biodistribution, MDAMB231 xenografts; assay type: in vivo, NSG mice; details: female, NSG, mouse, MDAMB231 tumor (xenograft), iv, 740 kBq, total radioactivity
Procedure, shortened: (§2)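 Female NSG mice (6–8 weeks) with subcutaneous xenografts got 740 kBq radiotracer in 200 µL iv. The radiotracer was reconstituted in saline with 5% DMSO and Tween 20, then diluted in saline. Mice were killed at 120 min (MDAMB231 also 60 min, plus a group coinjected with 50 µg unmodified peptide). Blood, tumour and tissues were weighed and gamma-counted with triplicate standards. %ID/g reported as mean ± SEM.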

[3] = Ex vivo biodistribution, H226 xenografts; assay type: in vivo, NSG mice; details: female, NSG, mouse, H226 tumor (xenograft), iv, 740 kBq, total radioactivity
Procedure, shortened: as §2

[4] = system: hPD-L1, CHO, MDAMB231, SUM149, H226, and H1155 cells; assay: [^18F]FPy-WL12 in vitro uptake assay; assay type: cell-based; details: blocking with 1 µM unmodified WL12; 1 hour at 37°C
Procedure, shortened: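 Cells were lifted with non-enzymatic dissociation buffer. 1 × 10⁶ cells in PBS with 2 mM EDTA and 1% FBS were incubated with 1 µCi radiotracer for 1 h at 37°C, washed three times with cold PBS, and bound activity was gamma-counted. CHO-hPD-L1 cells were kept in F-12K/10% FBS with 2 mg/mL G418. SUM149 cells were grown in Ham's F-12/5% FBS with insulin and hydrocortisone. Runs were in triplicate, repeated three times.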

hPD-L1 tumors = assay: Ex vivo biodistribution, hPD-L1 xenografts; assay type: in vivo, NSG mice; details: co-injected with 50 µg blocking dose of WL12
Procedure, shortened: as §1

[5] = Ex vivo biodistribution, hPD-L1 xenografts; assay type: in vivo, NSG mice; details: female, NSG, mouse, hPD-L1 tumor (xenograft), iv, 740 kBq, total radioactivity
Procedure, shortened: as §1

[6] = Ex vivo biodistribution, SUM149 xenografts; assay type: in vivo, NSG mice; details: female, NSG, mouse, SUM149 tumor (xenograft), iv, 740 kBq, total radioactivity
Procedure, shortened: as §2

[7] = biological target: recombinant human PD-L1(B7-H1)-His-tag protein (human) (UniProt Q9NZQ7); assay: AlphaScreen or HTRF
[8] = biological target: endogenous PD-L1 on MDAMB231 and H226 cells (human (endogenous in MDAMB231 and H226)) (UniProt Q9NZQ7)

Compound: CCCC[C@H]1C(=O)N(C)[C@@H](CCCC)C(=O)N[C@@H](CCCNC(=O)c2ccc(F)nc2)C(=O)N[C@H](C(=O)NCC(N)=O)CSCC(=O)N[C@@H](Cc2ccc(O)cc2)C(=O)N(C)[C@@H](C)C(=O)N[C@@H](CC(N)=O)C(=O)N2CCC[C@H]2C(=O)N[C@@H](Cc2c[nH]cn2)C(=O)N[C@@H](CC(C)C)C(=O)N2C[C@H](O)C[C@H]2C(=O)N[C@@H](Cc2c[nH]c3ccccc23)C(=O)N[C@@H](CO)C(=O)N[C@@H](Cc2cn(C)c3ccccc23)C(=O)N1C [[^18F]FPy-WL12]
- accumulation in liver and kidneys [1]: high
- tissue uptake at 2 h [2]: 2.15 ± 0.1 %ID/g
- tissue uptake at 2 h [3]: 2.77 ± 0.31 %ID/g
- [^18F]FPy-WL12 uptake in cells coincubated with unmodified WL12 [4]: significantly reduced
- reduction in the uptake in hPD-L1 tumors by blocking dose (hPD-L1 tumors): 85%
- tissue uptake at 1 h [5]: 7.16 ± 1.67 %ID/g
- tissue uptake at 2 h [6]: 1.43 ± 0.11 %ID/g

Compound: WL12, PD-L1-binding peptide (14-amino acid cyclic peptide)
- IC50 [7]: 26.4 nM
- Ki [7]: 12.3 nM

Compound: [^18F]FPy-WL12, radiotracer (WL12 acylated with 6-[^18F]fluoronicotinate) (peptide)
- tumor uptake in MDAMB231 xenografts at 120 minutes, ex vivo biodistribution [8]: 2.15 %ID/g

Compound: ^19FPy-WL12, nonradioactive analog of the radiotracer (WL12 acylated with 6-fluoronicotinate) (peptide)
- IC50 [7]: 31.7 nM
- Ki [7]: 14.8 nM

— publication PMC6563393 (Molecular Imaging, 2019)
